From PubChem
In the library only some 1.5% were active in any assay of this set; here they are far more common.
CXCR6 inh: inhibitors of human CXCR6 receptor; O00574; inhibition, % at 20 µM; CHO-K1 PathHunter CXCR6 beta-arrestin, luminescence; 0.36% of 360,000 active; AID 602244; in the data active means inhibition above about 34%, passing the limit was not always enough;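 further: antagonist mode with CXCL16 agonist at 10 nM final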
APJ ag: APJ receptor agonism; P35414; CHO-K1 APJ PathHunter beta-arrestin, luminescence; 0% DMSO wells, 100% apelin; activation, % at 20 µM; 0.11% of 330,000 active; AID 2520;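 active means activation more than six SD over the plate average, tested at 20 µM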
Target sequence (P35414 whole entry, looked up): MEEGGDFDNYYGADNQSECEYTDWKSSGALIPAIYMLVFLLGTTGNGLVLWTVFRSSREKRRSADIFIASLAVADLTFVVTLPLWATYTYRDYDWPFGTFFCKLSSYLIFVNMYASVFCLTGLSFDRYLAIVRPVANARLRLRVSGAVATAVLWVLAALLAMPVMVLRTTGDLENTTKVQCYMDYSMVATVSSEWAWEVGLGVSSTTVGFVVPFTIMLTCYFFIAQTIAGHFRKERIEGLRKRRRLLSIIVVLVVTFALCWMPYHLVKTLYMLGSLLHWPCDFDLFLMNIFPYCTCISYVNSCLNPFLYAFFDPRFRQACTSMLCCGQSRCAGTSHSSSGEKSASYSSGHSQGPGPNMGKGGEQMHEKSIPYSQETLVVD
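Material: engineered CHO-K1 APJ arrestin reporter cells; amount: 1000 CHO-K1 reporter cells seeded per well; incubation: compound stimulation 90 min at 25 °C, detection 60 min; signal: luminescent beta-gal fragment complementation, chemiluminescent substrate; read-out basis: APJ agonist activity; controls: DMSO-only wells as negative, 10 nM Apelin-13 as positive control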
APJ antagonist: blocks the human apelin receptor APJ | 0.32% of 330,000 active | CHO-K1 APJ beta-arrestin complementation, luminescence | inhibition, % at 20 µM | P35414;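 active means inhibition above about 40% at 20 µM, limit read from the data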;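 further: cells challenged with 10 nM apelin-13 agonist together with compound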
CCR6 antagonist: CCR6 (human) receptor antagonism | P51684 | CHO-K1 CCR6 PathHunter beta-arrestin, luminescence, CCL20-stimulated | inhibition, % at 20 µM | 0.49% of 340,000 active | AID 493098;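 active means compounds whose inhibition of the agonist-driven luminescence signal at 20 µM reaches about 50%, limit read from the data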;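 further: cells stimulated with CCL20 at 14 nM final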
iPSC survival up: increases survival of single human iPS cells; hiPSC single-cell survival, ATPlite luminescence; 100% = ROCK inhibitor wells, 0% = DMSO; survival enhancement, % at 20 µM; 0.044% of 360,000 active; AID 602274; in the data active means survival enhancement above about 18%;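 further: cells exposed to compounds for 16 hours before the ATP read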
EBI2 antag: EBI2 (human) antagonism; P32249; inhibition, % at 5 µM; EBI2 beta-arrestin recruitment, luminescence, 7a,25-OHC stimulated; 0.81% of 360,000 active; AID 651636; in the data active means inhibition above about 38%;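 further: enzyme fragment complementation signal reports receptor beta-arrestin coupling in cells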
EBI2 antag conf: confirmation of human EBI2 receptor antagonists; AID 651997; shares compounds with EBI2 antag; inhibition, % at 5 µM; 29% of 2,400 active; EBI2 beta-arrestin luminescence, 7a,25-OHC antagonism;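 active means inhibition of at least 50%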
EBI2 agonist: counter-screen for EBI2 antagonists: EBI2 agonist activity | 2,400 tested, under 10 active | activation, % at 5 µM | EBI2-expressing cells, agonist mode, luminescence, 60 min; 0% vehicle, 100% 7α,25-dihydroxycholesterol control | AID 652000 | shares compounds with EBI2 antag;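 active means activation of at least 50%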
bGal cs: beta-galactosidase inhibition counter-screen | inhibition, % at 5 µM | 1% of 2,400 active | purified beta-galactosidase, luminescent Galacton Star, 15 min | shares compounds with EBI2 antag;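 active means replicate-average signal at least 3 plate SD below neutral wells, shown as high inhibition, flagging enzyme-inhibiting false positives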;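 further: higher means stronger loss of beta-gal luminescence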
A number is an active result; - = inactive; . = no result given.

SMILES	CXCR6 inh	APJ ag	APJ antagonist	CCR6 antagonist	iPSC survival up	EBI2 antag	EBI2 antag conf	EBI2 agonist	bGal cs
O=C(c1cc2cc(F)ccc2[nH]1)N1CCc2ccccc2C1	-	-	-	-	-	-	.	.	.
COC(=O)C(=Cc1ccc(OCc2ccc([N+](=O)[O-])cc2)c(OC)c1)C(=O)OC	-	-	-	-	-	57	67	-	-
Cc1ccccc1NC(=S)NC(=O)c1cncc(Br)c1	-	-	-	-	-	-	.	.	.
Nc1c(S(=O)(=O)c2ccccc2)c2nc3ccccc3nc2n1/N=C/c1cccc(O)c1	-	-	-	-	-	68	-	-	-
CCCCCCNC(=O)O[C@H]1C[C@H](C(=O)OC)[C@H](C(=O)OC)C2CN(S(=O)(=O)c3ccc(C)cc3)C[C@@]21O (stereo partly drawn)	-	.	.	.	-	-	.	.	.
COc1ccc(OCC(=O)N2CCN(C(=O)c3cccc4ccccc34)CC2)cc1	-	-	-	-	-	70	-	-	-
COc1ccc2cc(C(=O)N3CCN(c4ccccc4F)CC3)[nH]c2c1	-	-	-	-	-	65.5	57.7	-	-
Cc1cccc(OCC(=O)N2CCN(C(=O)c3ccc([N+](=O)[O-])cc3)CC2)c1	-	-	-	-	-	47	-	-	-
CC(C)CNC(=O)c1ccc(-c2ccc(F)c(F)c2)c2ccoc12	-	.	.	.	-	-	.	.	.
O=C(Cn1nc(C(=O)O)c2ccccc2c1=O)c1c[nH]c2ccccc12	-	-	-	-	-	77	69	-	-
O=C(CSc1nc2ccc(Nc3nc(N4CCOCC4)nc(N4CCOCC4)n3)cc2s1)Nc1ccccc1Cl	-	-	-	-	-	-	.	.	.
CN(Cc1cccc(Cl)c1Cl)C(=O)c1cccc(S(=O)(=O)N2CCN(Cc3ccccc3)CC2)c1	-	-	-	-	-	54	-	-	-
CC1(C)CCc2cc(S(=O)(=O)N3CCN(S(=O)(=O)c4c(F)cccc4F)CC3)ccc2O1	-	-	-	-	-	-	.	.	.
CC(=O)c1ccc(N2CCN(C(=O)c3ccc(C(=O)c4ccccc4)cc3)CC2)cc1	-	-	-	-	-	-	.	.	.
CCOC(=O)c1cnc2cc(-c3ccc(C)cc3)nn2c1C	-	.	.	.	-	-	.	.	.
COc1cc2nc(CN3CCN(C(C)=O)CC3)[nH]c(=O)c2cc1OC	-	-	-	-	-	-	.	.	.
CC(C)(C)NNC(=S)Nc1cccc(C(F)(F)F)c1	-	-	-	-	-	-	.	.	.
CC(NC(=O)CN(c1cccc(C(F)(F)F)c1)S(=O)(=O)c1ccc(Cl)c([N+](=O)[O-])c1)c1ccccc1 (stereo not drawn)	-	-	-	-	-	48	-	-	-
Cc1ccc(NC(=O)NC(=O)COc2c(F)c(F)cc(F)c2F)c(C)c1	-	-	-	-	-	-	.	.	.
COC(=O)c1ccc(C2C(Oc3ccccc3)C(=O)N2CCc2ccc(F)cc2)cc1 (stereo not drawn)	-	-	-	-	-	53.3	-	-	-
O=C(NC1CCC(Oc2ccc(C(=O)O)cc2)CC1)NC12CC3CC(CC(C3)C1)C2 (stereo not drawn)	-	-	-	-	-	-	.	.	.
CN(CCCC(=O)NCc1ccc2c(c1)OCO2)S(=O)(=O)c1ccc([N+](=O)[O-])cc1	-	-	-	-	-	-	.	.	.
Brc1ccc(-c2nnc3sc(CN4CCN(c5ccccc5)CC4)cn23)cc1	-	-	-	-	-	75	-	-	-
CN(Cc1ccccc1)C(=O)C(=O)c1c[nH]c2ccccc12	-	.	.	.	-	-	.	.	.
O=C(Oc1ccc(-c2cnc3ccccc3n2)cc1)c1cc([N+](=O)[O-])ccc1Cl	-	-	-	-	-	55	-	-	-
SMILES	CXCR6 inh	APJ ag	APJ antagonist	CCR6 antagonist	iPSC survival up	EBI2 antag	EBI2 antag conf	EBI2 agonist	bGal cs
OC(CC1CC12c1ccccc1-c1ncccc12)(c1ccccc1)c1ccccc1 (stereo not drawn)	-	-	-	-	-	47	-	-	-
Cc1ccc(NS(=O)(=O)c2ccc(C)c(NC(=O)c3ccc(S(=O)(=O)N4CCCCCC4)cc3)c2)c(C)c1	-	.	.	.	-	-	.	.	.
O=C(c1ccc(F)cc1)C1CCN(C(=O)c2ccc(Cl)cc2)CC1	-	.	.	-	-	83	54	-	-
Cc1ccc(CCNC(=O)C2CCC(CNc3c(N4CCC(C)CC4)c(=O)c3=O)CC2)cc1 (stereo not drawn)	-	-	-	-	-	-	.	.	.
Cc1c(C(=O)Nc2ccccc2)sc2nc(-c3ccccc3)cn12	-	-	-	-	-	44	-	-	-
CCOC(OCC)c1nc(N)[nH]c(=O)c1CCCCc1ccccc1	-	.	.	-	-	-	.	.	.
O=C(c1ccc(Cl)c(Cl)c1)N1CCN(Cc2ccc3c(c2)OCO3)CC1	-	-	-	-	-	57	-	-	-
O=C(c1cc2cc(Br)ccc2o1)N1CCOCC1	-	-	-	-	-	-	.	.	.
CCOC(=O)c1ccc(S(=O)(=O)NCCNCc2ccccc2)cc1	-	-	-	-	-	-	.	.	.
CC(C)Cc1ccc(-c2cc3nc(NCC4CC4)ccn3n2)cc1	-	.	.	.	-	-	.	.	.
COc1ccc(-n2c(Cc3cccn3C)nnc2SCC(=O)Nc2cccc(F)c2)cc1	-	-	-	-	-	56	-	-	-
Cc1cccc(COc2ccc(/C=N/NC(=O)c3nnn(-c4nonc4N)c3C)cc2)c1	-	-	-	-	-	-	.	.	.
COc1ccc(OC2CCN(C(=O)Nc3ccc(C)cc3)CC2)cc1	-	-	-	-	-	83	61	-	-
CCOC(=O)c1c(NC(=O)CS(=O)(=O)c2cn(CC)c3ccccc23)sc2c1CCCCC2	-	-	-	-	-	56.9	-	-	-
CCOC(=O)N1CCN(C(=O)/C=C/c2ccc3c(c2)OCO3)CC1	-	-	-	-	-	59	61	-	-
COc1ccc(/C=C(/CC(=O)NCc2ccc(Cl)cc2)c2nc3ccccc3s2)cc1	-	-	-	-	-	39	-	-	-
Cc1ccccc1Nc1c([N+](=O)[O-])ccc2c1=NC1(CCCCC1)N=2	-	-	-	-	-	56	-	-	-
O=C(c1ccc(Cl)cc1)N1CCCC(C(=O)N2CCCCC2)C1 (stereo not drawn)	-	-	-	-	-	-	.	.	.
CCOc1cc(/C=N/NC(=O)c2nnn(-c3nonc3N)c2C)ccc1OCc1ccc(C)cc1	-	.	.	.	-	54	51	-	-
COc1ccc(NC(=O)N2CCC(C(=O)c3ccc(F)cc3)CC2)cc1	-	-	-	-	-	53	-	-	-
COC(=O)[C@@]1(Cc2ccc(F)cc2)[C@H]2c3cc(C(=O)N4CCCC4)n(C)c3C[C@H]2CN1C(=O)c1ccccc1	-	.	.	.	-	-	.	.	.
